This is a sample that favours compounds with a hit; in the whole collection about 3% have one here.
Apaf1 inhib = human Apaf-1 inhibition. O14727. reconstituted apoptosome caspase-3 activity, DEVD-Rh110 fluorescence. inhibition, % at 20 µM. actives 0.71% (n = 330,000). AID 489030; active = inhibition of at least 40% at 20 µM;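 note: plate controls were DMSO wells for no effect and DEVD-CHO caspase inhibitor wells for full effect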
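System: reconstituted apoptosome with Apaf-1, cytochrome c, caspase-9, procaspase-3, dATP; Signal: Rh110 fluorescence intensity; Schedule: 30 min compound preincubation, 50 min activation, room temperature; Reagent: cytochrome c trigger plus (Z-DEVD)2-Rh110 caspase-3 substrate.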
UBC13 polyUb = human UBC13 polyubiquitination inhibition | inhibition, % at 20 µM | actives 0.47% (n = 330,000) | UBC13 polyubiquitin chain formation, TR-FRET | P61088 | AID 485273; in the data active = inhibition above about 45%, passing the limit was not always enough
Target sequence (P61088 whole entry, looked up): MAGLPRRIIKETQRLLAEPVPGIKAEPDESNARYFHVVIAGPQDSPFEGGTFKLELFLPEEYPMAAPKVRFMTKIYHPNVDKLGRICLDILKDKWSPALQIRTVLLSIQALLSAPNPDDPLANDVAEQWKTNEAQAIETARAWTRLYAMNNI
MEKK2mut PB1 HTS = signal of MEK5 binding to mutant human MEKK2 PB1 domain. bead flow cytometry, Alexa488-MEK5 binding to MEKK2 mutant. percent response, % at 10 µM. actives 0.35% (n = 290,000); in the data active = percent response above about 24%, passing the limit was not always enough
UCH37 DUB inh = human UCH37 deubiquitinating enzyme inhibition; AID 588478; actives 0.33% (n = 330,000); purified proteasome/UCH37, Ub-AMC cleavage fluorescence; inhibition, % (no concentration beside the values);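 active = mean inhibition over replicate wells above about 20%, limit read from the data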;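 note: 0% = compound-free wells with enzyme and 100% = wells lacking proteasome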
Target sequence (Q9Y5K5 whole entry, looked up): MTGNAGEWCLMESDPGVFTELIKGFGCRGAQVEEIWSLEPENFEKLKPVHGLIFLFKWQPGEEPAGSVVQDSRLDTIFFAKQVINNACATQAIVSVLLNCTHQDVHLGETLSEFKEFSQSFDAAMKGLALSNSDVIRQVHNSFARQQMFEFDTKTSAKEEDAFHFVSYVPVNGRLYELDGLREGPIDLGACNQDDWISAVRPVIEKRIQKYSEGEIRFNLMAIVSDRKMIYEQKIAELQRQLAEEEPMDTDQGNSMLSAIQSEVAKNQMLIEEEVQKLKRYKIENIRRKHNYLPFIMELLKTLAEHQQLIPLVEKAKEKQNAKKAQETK
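Test system – human UCH37 enzyme supplied as purified proteasome complex · Incubation – 30 min preincubation with enzyme, 25 min cleavage at room temperature · Detection – AMC fluorescence from Ub-AMC cleavage, excitation 355 nm, emission 460 nm · Benchmarks – no-proteasome wells (full inhibition) and compound-free wells (no inhibition)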
MEKK3 PB1 HTS = MEKK3-MEK5 PB1 interaction, increase or decrease; Q99759; bead-based flow cytometry, Alexa488-MEK5 binding to MEKK3; actives lie on both sides; 0 = blocked by unlabeled MEK5, 100 = vehicle; binding response (% of control), % at 10 µM; actives 1.4% (n = 290,000); AID 1529;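 active = binding response more than 3 SD above or below the average of its plate-row segment, actives on both sides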;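 note: Alexa488 bead fluorescence after subtracting the streptavidin-only scavenger bead signal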
MEKK2 WT-MEK5 = raises or lowers MEK5 binding to wildtype human MEKK2 PB1 domain | actives 1.1% (n = 290,000) | bead flow cytometry, Alexa488-MEK5 binding to MEKK2 WT; actives lie on both sides | binding response (% of control), % at 10 µM; in the data active = binding response below about 67% or above about 130%
MEKK2wt confirm = raises or lowers MEK5 binding to wildtype human MEKK2, retest. shares compounds with MEKK3 PB1 HTS. bead flow cytometry, Alexa488-MEK5 binding to MEKK2 WT; actives lie on both sides. binding response (% of control), % at 10 µM. actives 2.4% (n = 5,900). AID 1892; in the data active = binding response below about 16% or above about 210%; inactive = in between
MEKK2mut confirm = signal of MEK5 binding to mutant human MEKK2, retest. shares compounds with MEKK3 PB1 HTS. bead flow cytometry, Alexa488-MEK5 binding to MEKK2 mutant. percent response, % at 10 µM. actives 2% (n = 5,900). AID 1893; in the data active = percent response mostly above about 71%, no sharp cut-off; inactive = mostly below about 38%;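 note: higher means compound restores mutant binding toward wildtype level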
MEKK3 confirm = confirmation of inhibitors of MEK5 binding to human MEKK3; shares compounds with MEKK3 PB1 HTS; bead flow cytometry, Alexa488-MEK5 binding to MEKK3; hits give low values; binding response (% of control), % at 10 µM; actives 1.8% (n = 5,900); AID 1894;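 active = binding response below 72% of control, or above a set upper limit, though filed actives all read lower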;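 note: 100% = DMSO only wells and 0% = binding blocked by excess unlabeled MEK5; lower values mean stronger disruption of MEK5 binding to MEKK3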
An asterisk follows results filed as active; x = no result shown; [ ] = remark or other dose.

SMILES	Apaf1 inhib	UBC13 polyUb	MEKK2mut PB1 HTS	UCH37 DUB inh	MEKK3 PB1 HTS	MEKK2 WT-MEK5	MEKK2wt confirm	MEKK2mut confirm	MEKK3 confirm
COc1ccccc1CN(C)CC(=O)Nc1ccc(Cl)cc1C(F)(F)F	28	7	-1	0	95	98	x	x	x
CCCCCC(=O)N1CC2(CC(c3cccc(NC(=O)CC(c4ccccc4)c4ccccc4)c3)=NO2)C[C@@H]1C(N)=O (some centres undefined)	19	9	3	-1	81*[inhibitor]	96	98	-11	98
CCOC(=O)c1cc(C#N)c(SCC(N)=O)[nH]c1=O	6	0	-1	-54	99	100	x	x	x
OC(CN1CCCC1)Cn1ccc2ccccc21 (centres undefined)	18	10	31*	3	101	146*	163	33	105
CCC(C)(C)NC(=O)COc1ccc(C(=O)c2ccccc2)cc1	5	-1	-1	-2	88	94	x	x	x
COC(=O)c1sc(-c2ccc(Cl)cc2)cc1NC(=O)c1ccccc1C(=O)O	5	-6	-14	2	66*[inhibitor]	67	104	3	105
CCN1C(=NCCc2ccc([N+](=O)[O-])cc2)N[C@@H](c2ccccc2)[C@H](C(=O)OC)[C@H]1C	9	10	x	1	x	x	x	x	x
O=C(O)CNC(=S)N(Cc1ccccc1F)C1CCCCC1	4	4	-10	2	87	87	x	x	x
COc1ccc(Br)cc1CN1CCN(Cc2c[nH]c3ccccc23)CC1	13	22	27*	5	94	117	138	19	107
COC1=C/C(=C/c2c(N)n3nc(CC(=O)N4CCCC4)sc3nc2=O)C=CC1=O	7	-36	0	13	94	91	x	x	x
O=C(CNC(=O)c1ccc(S(=O)(=O)N2CCCC2)cc1)N/N=C/c1ccccc1Cl	13	-10	-20	x	73*[inhibitor]	69	100	-9	102
COc1ccc(NS(=O)(=O)c2ccc(NC(=S)NC(=O)c3cccc(F)c3)cc2)nn1	-5	-14	-1	x	75*[inhibitor]	92	104	3	104
COC(=O)N/N=C/c1cc(Cl)c(OCc2ccc(F)cc2)c(OC)c1	-5	8	0	x	128*	105	106	3	102
N#C/C(=C\c1ccc(C#N)cc1)C(=O)N1CCCC1	-16	2	-3	1	71*[inhibitor]	88	103	5	101
CC1=NNC(=O)C1Cc1ccccc1 (centres undefined)	-13	-9	x	3	x	x	x	x	x
O=C(CSc1nnc(-c2ccncc2)n1-c1ccc(Cl)cc1)NCc1cccs1	5	6	9	2	124*	120	102	-3	102
Oc1ccc(Cl)cc1-c1cc(-c2ccco2)[nH]n1	18	2	-16	0	78*[inhibitor]	88	97	-12	92
Cc1cccc(-c2nc3ccccc3c(=O)n2NC(=O)c2cccs2)c1	3	4	14	4	104	113	x	x	x
CCN(CCCNC(=O)C1CCN(S(=O)(=O)CC)CC1)c1ccccc1	-5	-5	-2	2	94	96	x	x	x
COC(=O)N/N=C/c1cc(C)n(-c2ccccc2)c1C	-11	-2	-4	x	1.0*[inhibitor]	1.0*[inhibitor]	101	0	100
C#CCOCCOCCOCCNc1nc(N2CCN(C(=O)CCCCCCCCCCNC(=O)Cn3cc(C[C@@H](C)O)nn3)CC2)nc(N2CCN(C(=O)CCCCCCCCCCNC(=O)Cn3cc(C[C@@H](C)O)nn3)CC2)n1	27	37	x	7	x	x	x	x	x
CCN(CC)C(=O)[C@H]1C[C@H](CC(=O)NCCCn2ccnc2)C(=O)N2CCc3c([nH]c4cc(-c5ccco5)ccc34)[C@]12C	29	x	x	-22	x	x	x	x	x
COc1ccccc1-n1ccnc(SCC(=O)NCc2ccccc2)c1=O	13	2	x	-7	x	x	x	x	x
O=c1oc2ccccc2nc1/C=C(O)/C=C\c1ccccc1	1	-22	-28	x	82*[inhibitor]	61*[inhibitor]	77	-15	100
CC(C)c1ccc(NC(=O)c2snc3ccc(Cl)cc23)cc1	1	-14	-1	4	130*	105	103	-3	107
SMILES	Apaf1 inhib	UBC13 polyUb	MEKK2mut PB1 HTS	UCH37 DUB inh	MEKK3 PB1 HTS	MEKK2 WT-MEK5	MEKK2wt confirm	MEKK2mut confirm	MEKK3 confirm
COc1ccccc1NC(=O)C(=O)N/N=C/c1ccc([N+](=O)[O-])s1	x	x	-21	x	63*[inhibitor]	60*[inhibitor]	120	10	103
COc1ccc(C2CC(Cn3cc(C#N)c(=O)n(C)c3=O)ON2C)cc1 (centres undefined)	-2	1	-5	0	101	94	x	x	x
CCCCN(C)C1CCN(C(=S)Nc2ccc(OCC)cc2)CC1	-9	16	-12	1	94	86	x	x	x
Cc1cc(-c2ccc(C)c(S(=O)(=O)NCC3CCN(Cc4cccc(F)c4)CC3)c2)on1	15	11	21	1	107	127	x	x	x
COCCN1C(=O)Cc2c1nc(N)c1c(N)nc(N3CCN(c4ccc(F)cc4)CC3)c(C#N)c21	10	0	-44	-11	92	96	x	x	x
CC1CN(c2ccc([N+](=O)[O-])c(NCCOc3ccc(Cl)cc3)c2)CC(C)N1 (centres undefined)	27	22	48*	8	109	222*	163	31	103
O=C(CNc1ccc2c(c1)OCO2)N/N=C\c1cn(Cc2ccc(F)cc2)c2ccccc12	x	x	0	x	103	103	x	x	x
Cc1ccccc1-c1ocnc1C(=O)Nc1ccccc1NC(=O)c1ccccn1	17	-2	-12	2	90	87	x	x	x
Cc1ccc(Nc2nc(NCC3CCCO3)nc(N)c2[N+](=O)[O-])cc1C (centres undefined)	-7	-8	-1	6	74*[inhibitor]	95	106	5	102
COc1ccc(-n2nc3c(N4CCC(C(=O)NCCc5ccccc5C)CC4)nnc(C)c3c2C)cc1	23	9	9	-60	108	112	x	x	x
COc1ccc(C)cc1S(=O)(=O)N(C)CC(=O)N1CCC(C(N)=O)CC1	0	0	4	4	104	105	x	x	x
COc1cc(/C=N/NC(=O)C2(O)c3ccccc3-c3ccccc32)ccc1O	2	6	0	x	148*	108	99	-11	100
CC(=O)Nc1ccc(S(=O)(=O)NCC2CCC(C(=O)NCc3ccccc3)CC2)cc1 (centres undefined)	-5	-7	1	5	138*	129	101	4	101
COc1ccccc1C(=O)NCC(=O)Nc1cccnc1	3	-5	-1	4	104	95	x	x	x
